Data as given in PubChem BioAssay AID588438 (The Scripps Research Institute Molecular Screening Center, 2011).
Calls of active or inactive are those of the source.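 How the source made its calls: active means IC50 of 1 µM or lower against any of the four PAD enzymes tested; inactive means the rest.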

What was measured:
Test in all cases: PAD isozyme inhibitor IC50 panel – biochemical, colorimetric, BAEE substrate, recombinant PAD1-4, selectivity assay for PAD4 inhibitor project, late-stage follow-up (AID 588438)
[1] = biological target: Protein-arginine deiminase type-1 (Homo sapiens) (UniProt Q9ULC6); details: recombinant PAD1-4, BAEE citrulline colorimetric absorbance; PAD1
Sequence of Protein-arginine deiminase type-1 (Homo sapiens) (Q9ULC6 whole entry, looked up): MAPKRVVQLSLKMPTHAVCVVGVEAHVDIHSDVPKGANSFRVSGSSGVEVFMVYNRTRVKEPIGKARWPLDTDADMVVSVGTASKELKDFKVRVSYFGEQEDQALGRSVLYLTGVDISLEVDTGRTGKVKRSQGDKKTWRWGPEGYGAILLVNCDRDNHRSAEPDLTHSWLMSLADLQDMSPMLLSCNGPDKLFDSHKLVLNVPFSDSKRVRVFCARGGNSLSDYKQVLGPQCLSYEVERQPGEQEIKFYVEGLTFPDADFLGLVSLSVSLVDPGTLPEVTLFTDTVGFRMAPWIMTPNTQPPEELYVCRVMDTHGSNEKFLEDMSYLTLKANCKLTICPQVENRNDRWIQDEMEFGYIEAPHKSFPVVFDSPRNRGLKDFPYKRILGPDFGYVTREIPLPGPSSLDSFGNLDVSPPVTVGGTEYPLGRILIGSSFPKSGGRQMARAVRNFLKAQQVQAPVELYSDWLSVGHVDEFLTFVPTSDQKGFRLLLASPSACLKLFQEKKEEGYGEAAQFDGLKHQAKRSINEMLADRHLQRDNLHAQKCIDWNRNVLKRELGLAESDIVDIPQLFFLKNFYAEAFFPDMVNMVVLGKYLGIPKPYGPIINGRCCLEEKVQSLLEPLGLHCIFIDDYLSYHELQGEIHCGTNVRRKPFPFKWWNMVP
Outline: (§1)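 Assay system: recombinant PAD1–4 enzymes; Dosing: 7-point inhibitor series; Medium: pH 7.6 Tris buffer with calcium; Replication: duplicate per concentration; Signal: citrulline color absorbance at 540 nm; Times: 15 min preincubation plus 15 min reaction, 37 °C; Also added: 10 mM BAEE substrate.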

[2] = biological target: Protein-arginine deiminase type-2 (Homo sapiens) (UniProt Q9Y2J8); details: recombinant PAD1-4, BAEE citrulline colorimetric absorbance; PAD2
Sequence of Protein-arginine deiminase type-2 (Homo sapiens) (Q9Y2J8 whole entry, looked up): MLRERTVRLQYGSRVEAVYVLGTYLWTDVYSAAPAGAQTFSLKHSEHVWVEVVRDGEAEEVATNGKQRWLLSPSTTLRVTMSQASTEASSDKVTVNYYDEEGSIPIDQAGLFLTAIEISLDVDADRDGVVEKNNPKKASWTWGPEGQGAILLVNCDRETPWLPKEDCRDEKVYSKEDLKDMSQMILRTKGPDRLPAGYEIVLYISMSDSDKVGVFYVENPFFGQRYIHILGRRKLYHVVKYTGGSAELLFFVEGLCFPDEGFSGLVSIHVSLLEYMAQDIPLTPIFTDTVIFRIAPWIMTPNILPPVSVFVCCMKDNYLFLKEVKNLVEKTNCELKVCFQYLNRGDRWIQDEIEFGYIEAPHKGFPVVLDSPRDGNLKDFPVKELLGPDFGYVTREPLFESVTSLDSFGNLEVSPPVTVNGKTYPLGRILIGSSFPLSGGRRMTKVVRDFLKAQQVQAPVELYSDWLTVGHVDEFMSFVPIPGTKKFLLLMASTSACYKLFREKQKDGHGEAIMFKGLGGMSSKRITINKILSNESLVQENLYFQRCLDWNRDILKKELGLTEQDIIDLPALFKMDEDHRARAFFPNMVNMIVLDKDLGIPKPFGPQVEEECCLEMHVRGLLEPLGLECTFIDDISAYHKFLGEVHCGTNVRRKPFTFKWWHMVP
Outline: as §1

[3] = biological target: Protein-arginine deiminase type-3 (Homo sapiens) (UniProt Q9ULW8); details: recombinant PAD1-4, BAEE citrulline colorimetric absorbance; PAD3
Sequence of Protein-arginine deiminase type-3 (Homo sapiens) (Q9ULW8 whole entry, looked up): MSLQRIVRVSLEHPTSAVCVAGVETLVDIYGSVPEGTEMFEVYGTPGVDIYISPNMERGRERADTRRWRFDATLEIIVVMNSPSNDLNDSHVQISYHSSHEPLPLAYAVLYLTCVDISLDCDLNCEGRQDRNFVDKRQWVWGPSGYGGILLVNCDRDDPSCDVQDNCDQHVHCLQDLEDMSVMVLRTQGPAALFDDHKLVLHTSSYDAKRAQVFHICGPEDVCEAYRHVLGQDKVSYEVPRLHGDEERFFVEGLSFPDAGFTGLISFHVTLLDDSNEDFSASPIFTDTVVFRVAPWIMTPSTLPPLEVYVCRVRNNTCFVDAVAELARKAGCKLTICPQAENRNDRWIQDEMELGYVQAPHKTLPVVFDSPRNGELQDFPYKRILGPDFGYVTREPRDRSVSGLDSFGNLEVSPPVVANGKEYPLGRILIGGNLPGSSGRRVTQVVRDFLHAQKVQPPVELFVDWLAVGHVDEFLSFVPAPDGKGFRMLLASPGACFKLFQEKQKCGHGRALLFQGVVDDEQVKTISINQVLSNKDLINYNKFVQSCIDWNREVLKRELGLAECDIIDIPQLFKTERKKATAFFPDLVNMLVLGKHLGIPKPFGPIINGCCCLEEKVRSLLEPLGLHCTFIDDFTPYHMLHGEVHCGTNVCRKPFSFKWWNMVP
Outline: as §1

[4] = biological target: Protein-arginine deiminase type-4 (Homo sapiens) (UniProt Q9UM07); details: recombinant PAD1-4, BAEE citrulline colorimetric absorbance; PAD4
Sequence of Protein-arginine deiminase type-4 (Homo sapiens) (Q9UM07 whole entry, looked up): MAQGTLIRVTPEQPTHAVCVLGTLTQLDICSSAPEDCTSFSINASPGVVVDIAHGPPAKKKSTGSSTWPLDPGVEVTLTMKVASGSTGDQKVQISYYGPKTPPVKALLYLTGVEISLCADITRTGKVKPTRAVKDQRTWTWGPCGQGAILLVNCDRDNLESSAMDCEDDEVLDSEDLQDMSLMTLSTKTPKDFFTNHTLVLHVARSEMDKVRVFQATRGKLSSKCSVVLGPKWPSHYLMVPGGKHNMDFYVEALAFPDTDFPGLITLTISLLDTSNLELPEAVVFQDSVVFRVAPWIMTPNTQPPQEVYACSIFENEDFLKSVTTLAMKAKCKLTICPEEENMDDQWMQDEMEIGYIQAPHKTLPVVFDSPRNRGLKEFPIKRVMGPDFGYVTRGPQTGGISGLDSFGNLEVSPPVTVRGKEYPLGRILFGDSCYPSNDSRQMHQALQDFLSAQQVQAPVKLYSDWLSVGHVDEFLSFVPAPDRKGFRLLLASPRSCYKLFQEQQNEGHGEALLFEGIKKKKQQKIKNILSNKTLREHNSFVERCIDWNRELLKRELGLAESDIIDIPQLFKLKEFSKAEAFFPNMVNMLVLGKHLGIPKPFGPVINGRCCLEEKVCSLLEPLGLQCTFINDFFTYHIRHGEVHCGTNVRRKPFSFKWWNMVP
Outline: as §1

- IC50 [1]: inactive
- IC50 [2]: 420 nM
- IC50 [3]: 330 nM
- IC50 [4]: 880 nM
SMILES: COC(=O)c1cccc(-c2ccc3c(n2)C(=O)C(N)=CC3=O)n1
